Results from ChEMBL document CHEMBL4270599, “Synthesis of a 3'-C-ethynyl-β-d-ribofuranose purine nucleoside library: Discovery of C7-deazapurine analogs as potent antiproliferative nucleosides” (Eur J Med Chem, 2018).
pIC50: −log10 of the molar value.

Columns and labels:
K562 = experiment: Growth inhibition of human K562 cells assessed as cell growth at 10^-7 M incubated for 48 hrs by sulforhodamine B assay relative to control; assay type: functional; settings: K562, 48 h, read-out: Activity
TK-10 [1] = experiment: Cytotoxicity against human TK10 cells after 48 hrs by SRB assay; assay type: functional; settings: TK-10, 48 h; for CC50: read-out: LC50 (the source's name)
SK-MEL-2 [2] = experiment: Growth inhibition of human SK-MEL-2 cells assessed as cell growth at 10^-7 M incubated for 48 hrs by sulforhodamine B assay relative to control; assay type: functional; settings: SK-MEL-2, 48 h, read-out: Activity
HCT-116 = experiment: Growth inhibition of human HCT116 cells assessed as cell growth at 10^-7 M incubated for 48 hrs by sulforhodamine B assay relative to control; assay type: functional; settings: HCT-116, 48 h, read-out: Activity
SN12C [3] = experiment: Cytotoxicity against human SN12C cells after 48 hrs by SRB assay; assay type: functional; settings: for CC50: read-out: pLC50 (the source's name) (converted)
786-0 = experiment: Growth inhibition of human 786-0 cells assessed as cell growth at 10^-8 M incubated for 48 hrs by sulforhodamine B assay relative to control; assay type: functional; settings: 786-0, 48 h, read-out: Activity
HeLa = experiment: Antiproliferative activity against human HeLa cells after 72 hrs by Coulter counter method; assay type: functional, cell-based
Method in brief: (§1)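 Cell count assay in 96-well microtiter plates; (5–7.5) × 10⁴ tumor cells per well plus test compound. Cells proliferated at 37 °C in humidified CO₂-controlled atmosphere, 48 h for murine leukemia L1210, 72 h for human lymphocytic CEM and cervix carcinoma HeLa. Counted by Coulter counter; IC₅₀ is the concentration that inhibits proliferation by 50%.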

NCI-H322M = experiment: Growth inhibition of human NCI-H322M cells assessed as cell growth at 10^-7 M incubated for 48 hrs by sulforhodamine B assay relative to control; assay type: functional; settings: read-out: Activity
TK-10 [4] = experiment: Growth inhibition of human TK10 cells assessed as cell growth at 10^-7 M incubated for 48 hrs by sulforhodamine B assay relative to control; assay type: functional; settings: TK-10, 48 h, read-out: Activity
KM12 = experiment: Cytotoxicity against human KM12 cells after 48 hrs by SRB assay; assay type: functional; settings: KM12, 48 h
UACC-257 = experiment: Growth inhibition of human UACC257 cells assessed as cell growth at 10^-5 M incubated for 48 hrs by sulforhodamine B assay relative to control; assay type: functional; settings: UACC-257, 48 h, read-out: Activity
BT-549 = experiment: Growth inhibition of human BT549 cells assessed as cell growth at 10^-7 M incubated for 48 hrs by sulforhodamine B assay relative to control; assay type: functional; settings: BT-549, 48 h, read-out: Activity
DU-145 = experiment: Growth inhibition of human DU145 cells assessed as cell growth at 10^-4 M incubated for 48 hrs by sulforhodamine B assay relative to control; assay type: functional; settings: DU-145, 48 h, read-out: Activity
SR = experiment: Growth inhibition of human SR cells assessed as cell growth at 10^-8 M incubated for 48 hrs by sulforhodamine B assay relative to control; assay type: functional; settings: read-out: Activity
SK-OV-3 = experiment: Growth inhibition of human SKOV3 cells assessed as cell growth at 10^-8 M incubated for 48 hrs by sulforhodamine B assay relative to control; assay type: functional; settings: SK-OV-3, 48 h, read-out: Activity
SNB-19 [5] = experiment: Growth inhibition of human SNB19 cells assessed as cell growth at 10^-6 M incubated for 48 hrs by sulforhodamine B assay relative to control; assay type: functional; settings: SNB-19, 48 h, read-out: Activity
MDA-MB-231 = experiment: Growth inhibition of human MDA-MB-231 cells assessed as cell growth at 10^-7 M incubated for 48 hrs by sulforhodamine B assay relative to control; assay type: functional; settings: MDA-MB-231, 48 h, read-out: Activity
OVCAR-3 = experiment: Cytotoxicity against human OVCAR3 cells after 48 hrs by SRB assay; assay type: functional; settings: OVCAR-3, 48 h
SN12C [6] = experiment: Growth inhibition of human SN12C cells assessed as cell growth at 10^-7 M incubated for 48 hrs by sulforhodamine B assay relative to control; assay type: functional; settings: read-out: Activity
OVCAR-8 = experiment: Growth inhibition of human OVCAR8 cells assessed as cell growth at 10^-8 M incubated for 48 hrs by sulforhodamine B assay relative to control; assay type: functional; settings: OVCAR-8, 48 h, read-out: Activity
SK-MEL-2 [7] = experiment: Growth inhibition of human SK-MEL-2 cells assessed as cell growth at 10^-8 M incubated for 48 hrs by sulforhodamine B assay relative to control; assay type: functional; settings: SK-MEL-2, 48 h, read-out: Activity
NCI-H226 = experiment: Growth inhibition of human NCI-H226 cells assessed as cell growth at 10^-8 M incubated for 48 hrs by sulforhodamine B assay relative to control; assay type: functional; settings: NCI-H226, 48 h, read-out: Activity
SK-MEL-5 = experiment: Growth inhibition of human SK-MEL-5 cells assessed as cell growth at 10^-8 M incubated for 48 hrs by sulforhodamine B assay relative to control; assay type: functional; settings: SK-MEL-5, 48 h, read-out: Activity
SN12C [8] = experiment: Growth inhibition of human SN12C cells assessed as cell growth at 10^-8 M incubated for 48 hrs by sulforhodamine B assay relative to control; assay type: functional; settings: read-out: Activity
HCT-15 [9] = experiment: Cytotoxicity against human HCT15 cells after 48 hrs by SRB assay; assay type: functional; settings: HCT-15, 48 h
RXF 393 = experiment: Growth inhibition of human RXF393 cells assessed as cell growth at 10^-6 M incubated for 48 hrs by sulforhodamine B assay relative to control; assay type: functional; settings: RXF 393, 48 h, read-out: Activity
SNB-19 [10] = experiment: Growth inhibition of human SNB19 cells assessed as cell growth at 10^-7 M incubated for 48 hrs by sulforhodamine B assay relative to control; assay type: functional; settings: SNB-19, 48 h, read-out: Activity
L1210 = experiment: Antiproliferative activity against mouse L1210 cells after 48 hrs by Coulter counter method; assay type: functional, cell-based; settings: L1210, 48 h; method in brief: as §1
SW-620 = experiment: Growth inhibition of human SW620 cells assessed as cell growth at 10^-4 M incubated for 48 hrs by sulforhodamine B assay relative to control; assay type: functional; settings: SW-620, 48 h, read-out: Activity
SNB-19 [11] = experiment: Growth inhibition of human SNB19 cells assessed as cell growth at 10^-5 M incubated for 48 hrs by sulforhodamine B assay relative to control; assay type: functional; settings: SNB-19, 48 h, read-out: Activity
MOLT-4 = experiment: Growth inhibition of human MOLT4 cells assessed as cell growth at 10^-8 M incubated for 48 hrs by sulforhodamine B assay relative to control; assay type: functional; settings: MOLT-4, 48 h, read-out: Activity
HCT-15 [12] = experiment: Growth inhibition of human HCT15 cells assessed as cell growth at 10^-7 M incubated for 48 hrs by sulforhodamine B assay relative to control; assay type: functional; settings: HCT-15, 48 h, read-out: Activity
[13] = read-out: pLC50 (the source's name) (converted)
[14] = read-out: LC50 (the source's name)

## C#C[C@@]1(O)[C@@H](CO)O[C@@H](n2ccc3c(N)ncnc32)[C@@H]1O
K562
  growth at 0.1 µM: 93%
TK-10 [1]
  CC50: > 100 µM
TK-10 [1]; read-out: TGI
  TGI: 9.48 µM
TK-10 [1]; read-out: pGI50 (converted)
  GI50: 2.63 µM
TK-10 [1]; read-out: pTGI (converted)
  TGI: 9.55 µM
SK-MEL-2 [2]
  growth at 0.1 µM: 90%
HCT-116
  growth at 0.1 µM: 92%
SN12C [3]; read-out: TGI
  TGI: 3.91 µM
SN12C [3]; read-out: pGI50 (converted)
  GI50: 0.794 µM
SN12C [3]
  CC50: 38 µM
SN12C [3]; read-out: pTGI (converted)
  TGI: 3.89 µM
786-0
  growth at 0.01 µM: 91%
HeLa
  pIC50: 6.06
NCI-H322M
  growth at 0.1 µM: 94%
TK-10 [4]
  growth at 0.1 µM: 110%
KM12; read-out: TGI
  TGI: 10.9 µM
KM12; [13]
  CC50: 91.2 µM
KM12; read-out: pTGI (converted)
  TGI: 11 µM
UACC-257
  growth at 10 µM: -16%
BT-549
  growth at 0.1 µM: 102%
DU-145
  growth at 100 µM: -48%
SR
  growth at 0.01 µM: 101%
SK-OV-3
  growth at 0.01 µM: 94%
SNB-19 [5]
  growth at 1 µM: 67%
MDA-MB-231
  growth at 0.1 µM: 106%
OVCAR-3; read-out: TGI
  TGI: 12 µM
OVCAR-3; read-out: pGI50 (converted)
  GI50: 2.95 µM
OVCAR-3; [13]
  CC50: > 100 µM
OVCAR-3; read-out: pTGI (converted)
  TGI: 12 µM
SN12C [6]
  growth at 0.1 µM: 96%
OVCAR-8
  growth at 0.01 µM: 103%
SK-MEL-2 [7]
  growth at 0.01 µM: 88%
NCI-H226
  growth at 0.01 µM: 94%
SK-MEL-5
  growth at 0.01 µM: 102%
SN12C [8]
  growth at 0.01 µM: 94%
HCT-15 [9]; read-out: TGI
  TGI: 4.62 µM
HCT-15 [9]; read-out: pGI50 (converted)
  GI50: 0.891 µM
HCT-15 [9]; [13]
  CC50: > 100 µM
HCT-15 [9]; read-out: pTGI (converted)
  TGI: 4.57 µM
RXF 393
  growth at 1 µM: 88%
SNB-19 [10]
  growth at 0.1 µM: 98%
L1210
  pIC50: 6.42
SW-620
  growth at 100 µM: -45%
SNB-19 [11]
  growth at 10 µM: -15%
MOLT-4
  growth at 0.01 µM: 96%
HCT-15 [12]
  growth at 0.1 µM: 93%

## C#C[C@@]1(O)[C@@H](CO)O[C@@H](n2cc(I)c3c(N)ncnc32)[C@@H]1O
K562
  growth at 0.1 µM: 35 to 41%
TK-10 [1]; read-out: GI50
  GI50: 0.551 to 0.572 µM
TK-10 [1]
  CC50: > 100 µM
TK-10 [1]; read-out: TGI
  TGI: 5.51 µM
TK-10 [1]; read-out: pTGI (converted)
  TGI: 5.5 µM
SK-MEL-2 [2]
  growth at 0.1 µM: 63 to 77%
HCT-116
  growth at 0.1 µM: 22 to 34%
SN12C [3]; read-out: GI50
  GI50: 0.069 to 0.138 µM
SN12C [3]; read-out: TGI
  TGI: > 100 µM
SN12C [3]
  CC50: > 100 µM
SN12C [3]; read-out: pTGI (converted)
  TGI: > 100 µM
786-0
  growth at 0.01 µM: 87 to 98%
HeLa
  pIC50: 6.74
NCI-H322M
  growth at 0.1 µM: 69 to 82%
TK-10 [4]
  growth at 0.1 µM: 85 to 96%
KM12; read-out: GI50
  GI50: 0.0928 to 0.0998 µM
KM12; [14]
  CC50: > 100 µM
KM12; read-out: TGI
  TGI: > 100 µM
KM12; read-out: pTGI (converted)
  TGI: > 100 µM
UACC-257
  growth at 10 µM: 6 to 7%
BT-549
  growth at 0.1 µM: 61 to 76%
DU-145
  growth at 100 µM: 7 to 10%
SR
  growth at 0.01 µM: 94 to 96%
SK-OV-3
  growth at 0.01 µM: 60 to 85%
SNB-19 [5]
  growth at 1 µM: 8 to 26%
MDA-MB-231
  growth at 0.1 µM: 60%
OVCAR-3; read-out: GI50
  GI50: 0.321 to 0.427 µM
OVCAR-3; [14]
  CC50: > 100 µM
SN12C [6]
  growth at 0.1 µM: 43 to 54%
OVCAR-8
  growth at 0.01 µM: 75 to 89%
SK-MEL-2 [7]
  growth at 0.01 µM: 84 to 101%
NCI-H226
  growth at 0.01 µM: 84 to 97%
SK-MEL-5
  growth at 0.01 µM: 87 to 94%
SN12C [8]
  growth at 0.01 µM: 85 to 90%
HCT-15 [9]; read-out: GI50
  GI50: 0.107 to 0.175 µM
HCT-15 [9]; [14]
  CC50: > 100 µM
HCT-15 [9]; read-out: TGI
  TGI: > 100 µM
HCT-15 [9]; read-out: pTGI (converted)
  TGI: > 100 µM
RXF 393
  growth at 1 µM: 26 to 34%
SNB-19 [10]
  growth at 0.1 µM: 34 to 59%
L1210
  pIC50: 7.25
SW-620
  growth at 100 µM: 3%
SNB-19 [11]
  growth at 10 µM: 2 to 3%
MOLT-4
  growth at 0.01 µM: 75 to 83%
HCT-15 [12]
  growth at 0.1 µM: 51 to 60%
